From publication PMC9072715 (RSC Advances, 2019)

Legend:
rabbit erythrocytes = test: Hemolysis of red blood cells assay; assay type: cell-based, NewZealand rabbit; conditions: 10% rabbit erythrocyte suspension, 3 to 48 μM, 4 hours, room temperature
Procedure, shortened: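 Heparinized blood came from a healthy New Zealand rabbit. Erythrocytes were washed three times in saline and diluted to a 10% suspension. The suspension was mixed 1:1 by volume with sample solution (0–48 μM test compound) and left 4 h at room temperature. Hemolysis was then assessed by observation.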

HeLa cells = test: CCK-8 anti-proliferative assay, HeLa; assay type: cell-based; conditions: Homo sapiens, 48 h, read-out: IC50 HeLa, HeLa, CCK-8, 48 h
Procedure, shortened: (§1)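 Log-phase cells in DMEM were plated at 1 × 10^4 per well and allowed 12 h at 37 °C and 5% CO2. Test compounds (0–80 μM) were added for 48 h. Medium was replaced with medium containing 10% CCK-8 for 4 h, and A450 was read. Percent inhibition was calculated against the untreated control and doxorubicin (positive control), and IC50 was obtained by curve fitting.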

MCF-7 cells = test: CCK-8 anti-proliferative assay, MCF-7; assay type: cell-based, human; conditions: read-out: IC50 MCF-7; MCF-7, CCK-8, 48 h
Procedure, shortened: as §1

C/C=C(\C)C(=O)O[C@H]1[C@H](OC(C)=O)[C@]2(CO)[C@H](O)C[C@]3(C)C(=CC[C@@H]4[C@@]5(C)CC[C@H](O[C@@H]6O[C@H](C(=O)O)[C@@H](O[C@@H]7O[C@H](CO)[C@@H](O)[C@H](O)[C@H]7O)[C@H](O)[C@H]6O[C@@H]6O[C@H](CO)[C@@H](O)[C@H](O)[C@H]6O)[C@](C)(CO)[C@@H]5CC[C@]43C)[C@@H]2CC1(C)C [Compound 6, Escin Ia]
Hemolytic effect (rabbit erythrocytes): showed hemolytic effect at 24 and 48 μM

C/C=C(/C)C(=O)O[C@H]1[C@H](OC(C)=O)[C@]2(CO)[C@H](O)C[C@]3(C)C(=CC[C@@H]4[C@@]5(C)CC[C@H](O[C@@H]6O[C@H](C(=O)O)[C@@H](O[C@@H]7O[C@H](CO)[C@@H](O)[C@H](O)[C@H]7O)[C@H](O)[C@H]6O[C@@H]6O[C@H](CO)[C@@H](O)[C@H](O)[C@H]6O)[C@](C)(CO)[C@@H]5CC[C@]43C)[C@@H]2CC1(C)C [Compound 7, Escin Ib]
IC50 (HeLa cells): 55 µM | IC50 (MCF-7 cells): > 80 µM
